Blank lines part the entries; values can stand above or below the molecule they belong to.
What was measured:
TSPO [1] = target: T1, TSPO (Rattus norvegicus, UniProt P16257); experiment: Radioligand displacement of 3H-PK 11195 in C6 glioma cell lysate; format: binding; details: for decrease in affinity with respect to parent compound: R2 hydrogen replaced with methyl
TSPO [2] = details: high-affinity TSPO ligand for comparison; cited from earlier work
[3] = within the first 12 minutes post-administration; cited from earlier work
C6 glioma = format: in vivo, Wistar rats
Procedure, shortened: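 C6 glioma-bearing Wistar rats were given the 18F-labelled test compound (radiochemical purity >99%) and imaged by 90-minute dynamic microPET. Time-activity curves were drawn for tumor, normal brain and plasma across eight representative studies. Plasma radiometabolites were analysed by radio-HPLC at 2, 12, 30, 60 and 90 min. Brains were processed post mortem for staining and immunohistochemistry.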

[4] = Radio-HPLC of radiometabolites in plasma during PET scanning; format: in vivo, rat; details: 2, 12, 30, 60, 90 min
TSPO [5] = target: T1, TSPO; experiment: Biodistribution and specific binding; format: in vivo, rats
Procedure, shortened: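 Normal rats received an infusion of the 18F-labelled test compound (radiochemical purity >99%, specific activity >4203 Ci/mmol). Tissues were harvested 60 minutes after infusion, and their radioactivity was counted. Values are expressed as percentage of injected dose per gram of tissue (%ID/g).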

[6] = bolus of non-radioactive 6b (10 mg/kg) at 30 minutes, 60-minute assay

decrease in affinity with respect to parent compound (TSPO [1]): approximately 10 fold
SMILES: CCN(CC)C(=O)Cc1c(-c2ccc(OC)cc2)nn2c(C)c(C)c(C)nc12 [Compound 5d]

enhancement in affinity compared to 6a (DPA-714) (TSPO [1]; TSPO affinity): 36 fold
SMILES: CCc1cc(CC)n2nc(-c3ccc(OCCF)cc3)c(CC(=O)N(CC)CC)c2n1 [Compound 6b, 2-(5,7-diethyl-2-(4-(2-fluoroethoxy)phenyl)pyrazolo[1,5-a]pyrimidin-3-yl)-N,N-diethylacetamide]

decrease in affinity with respect to parent compound (TSPO [1]): approximately 10 fold
SMILES: CCN(CC)C(=O)Cc1c(-c2ccc(OCCF)cc2)nn2c(C)c(C)c(C)nc12 [Compound 6d]

SMILES: COc1ccccc1CN(C(C)=O)c1cnccc1Oc1ccccc1 [PBR28, N-(2-methoxybenzyl)-N-(4-phenoxypyridin-3-yl)acetamide]
Ki (TSPO [2]): 4 nM

SMILES: CCN(CC)C(=O)Cc1c(-c2ccc(OCC[18F])cc2)nn2c(C)cc(C)nc12 [^18F-6a, N,N-diethyl-2-(2-(4-(2-[^18F]fluoroethoxy)phenyl)-5,7-dimethylpyrazolo[1,5-a]pyrimidin-3-yl)acetamide]
metabolism in plasma [3]: up to 30%

clearance from plasma (C6 glioma; time-activity curve, 90-minute dynamic acquisition): quickly cleared from the plasma | accumulation in brain, testes, skull, and skeletal muscle (TSPO [5]; 60 minutes after infusion): Very minor accumulation | accumulation in spleen, heart, kidney, and lung (TSPO [5]; 60 minutes after infusion): elevated accumulation | uptake in liver, colon, small bowel, and stomach (TSPO [5]; 60 minutes after infusion): Moderate uptake | radioactivity in whole blood or urine (TSPO [5]; 60 minutes post-administration): very little radio-activity | activity in muscle or liver with displacement (TSPO [5]; [6]): essentially unchanged with displacement | activity in spleen, heart, kidney, and lung with displacement (TSPO [5]; [6]): reduced to background levels | activity in urine with displacement (TSPO [5]; [6]): elevated with displacement
SMILES: CCc1cc(CC)n2nc(-c3ccc(OCC[18F])cc3)c(CC(=O)N(CC)CC)c2n1 [^18F-6b, 2-(5,7-diethyl-2-(4-(2-[^18F]fluoroethoxy)phenyl)pyrazolo[1,5-a]pyrimidin-3-yl)-N,N-diethylacetamide]
tracer uptake in brain (tumor vs normal brain) (C6 glioma; dynamic PET, 90-minute acquisition): majority of tracer uptake in the brain was localized to the tumor | radioactive species detected in plasma [4]: the only radioactive species detected in plasma at all time points
